Legend:
Assay type in all cases: functional
[1] = tested on: TK-10; test: Cytotoxicity against human TK10 cells assessed as growth inhibition at 10 uM after 48 hrs by SRB assay; details: TK-10, 48 h, read-out: GI
Method in brief: (§1)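 Single-dose screen at 10µM across the sixty-cell-line panel. Percentage growth is derived from SRB-stain OD taken just before compound exposure, after 48 hrs exposure, and in vehicle-treated controls. Negative values indicate cytotoxicity.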

[2] = tested on: UACC-62; test: Cytotoxicity against human UACC62 cells after 48 hrs by SRB assay; details: UACC-62, 48 h
Method in brief: (§2)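 Five-dose run from the sixty-line panel, at 10−4, 10−5, 10−6, 10−7 and 10−8 M. SRB-stain OD is read just before compound addition, after 48 hrs of exposure, and in vehicle controls, giving percentage growth; negative growth indicates cytotoxicity. GI50 is the concentration giving 50% reduction in net protein increase versus control cells. LC50 is the concentration lethal to 50% of cells.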

[3] = tested on: A498; test: Cytotoxicity against human A498 cells after 48 hrs by SRB assay; details: A498, 48 h; method in brief: as §2
[4] = tested on: SF-295; test: Cytotoxicity against human SF295 cells after 48 hrs by SRB assay; details: SF-295, 48 h; method in brief: as §2
[5] = tested on: SNB-19; test: Cytotoxicity against human SNB19 cells after 48 hrs by SRB assay; details: SNB-19, 48 h; method in brief: as §2
[6] = tested on: TK-10; test: Cytotoxicity against human TK10 cells after 48 hrs by SRB assay; details: TK-10, 48 h; for CC50: read-out: LC50 (the source's name); method in brief: as §2
[7] = tested on: NCI-H460; test: Cytotoxicity against human NCI-H460 cells after 48 hrs by SRB assay; details: NCI-H460, 48 h; for CC50: read-out: LC50 (the source's name); method in brief: as §2
[8] = tested on: K562; test: Cytotoxicity against human K562 cells after 48 hrs by SRB assay; details: K562, 48 h; for CC50: read-out: LC50 (the source's name); method in brief: as §2
[9] = tested on: MDA-MB-468; test: Cytotoxicity against human MDA-MB-468 cells assessed as growth inhibition at 10 uM after 48 hrs by SRB assay; details: MDA-MB-468, 48 h, read-out: GI; method in brief: as §1
[10] = tested on: OVCAR-8; test: Cytotoxicity against human OVCAR8 cells after 48 hrs by SRB assay; details: OVCAR-8, 48 h; for CC50: read-out: LC50 (the source's name); method in brief: as §2
[11] = tested on: SN12C; test: Cytotoxicity against human SN12C cells after 48 hrs by SRB assay; details: for CC50: read-out: LC50 (the source's name); method in brief: as §2
[12] = tested on: SK-MEL-5; test: Cytotoxicity against human SK-MEL-5 cells after 48 hrs by SRB assay; details: SK-MEL-5, 48 h; method in brief: as §2
[13] = tested on: SK-OV-3; test: Cytotoxicity against human SKOV3 cells after 48 hrs by SRB assay; details: SK-OV-3, 48 h; method in brief: as §2
[14] = Cytotoxicity against human UACC257 cells after 48 hrs by SRB assay; details: UACC-257, 48 h; for CC50: read-out: LC50 (the source's name); method in brief: as §2
[15] = tested on: MDA-MB-468; test: Cytotoxicity against human MDA-MB-468 cells after 48 hrs by SRB assay; details: MDA-MB-468, 48 h; method in brief: as §2
[16] = tested on: NCI-H23; test: Cytotoxicity against human NCI-H23 cells after 48 hrs by SRB assay; details: NCI-H23, 48 h; method in brief: as §2
[17] = tested on: SW-620; test: Cytotoxicity against human SW620 cells after 48 hrs by SRB assay; details: SW-620, 48 h; for CC50: read-out: LC50 (the source's name); method in brief: as §2
[18] = tested on: MDA-MB-435; test: Cytotoxicity against human MDA-MB-435 cells after 48 hrs by SRB assay; details: MDA-MB-435, 48 h; method in brief: as §2
[19] = tested on: BT-549; test: Cytotoxicity against human BT549 cells after 48 hrs by SRB assay; details: BT-549, 48 h; for CC50: read-out: LC50 (the source's name); method in brief: as §2
[20] = tested on: SK-MEL-2; test: Cytotoxicity against human SK-MEL-2 cells after 48 hrs by SRB assay; details: SK-MEL-2, 48 h; method in brief: as §2
[21] = tested on: COLO 205; test: Cytotoxicity against human COLO205 cells after 48 hrs by SRB assay; details: COLO 205, 48 h; for CC50: read-out: LC50 (the source's name); method in brief: as §2
[22] = tested on: T47D; test: Cytotoxicity against human T47D cells after 48 hrs by SRB assay; method in brief: as §2
[23] = Cytotoxicity against human OVCAR5 cells after 48 hrs by SRB assay; details: OVCAR-5, 48 h; for CC50: read-out: LC50 (the source's name); method in brief: as §2
[24] = tested on: SR; test: Cytotoxicity against human SR cells after 48 hrs by SRB assay; method in brief: as §2
[25] = tested on: NCI-H226; test: Cytotoxicity against human NCI-H226 cells after 48 hrs by SRB assay; details: NCI-H226, 48 h; for CC50: read-out: LC50 (the source's name); method in brief: as §2
[26] = tested on: IGROV-1; test: Cytotoxicity against human IGROV1 cells after 48 hrs by SRB assay; details: IGROV-1, 48 h; for CC50: read-out: LC50 (the source's name); method in brief: as §2
[27] = tested on: MDA-MB-231; test: Cytotoxicity against human MDA-MB-231 cells after 48 hrs by SRB assay; details: MDA-MB-231, 48 h; for CC50: read-out: LC50 (the source's name); method in brief: as §2
[28] = Cytotoxicity against human NCI-ADR-RES cells after 48 hrs by SRB assay; details: for CC50: read-out: LC50 (the source's name); method in brief: as §2
[29] = tested on: HCT-116; test: Cytotoxicity against human HCT116 cells after 48 hrs by SRB assay; details: HCT-116, 48 h; method in brief: as §2
[30] = tested on: RXF 393; test: Cytotoxicity against human RXF393 cells after 48 hrs by SRB assay; details: RXF 393, 48 h; method in brief: as §2
[31] = tested on: 786-0; test: Cytotoxicity against human 786-0 cells after 48 hrs by SRB assay; details: 786-0, 48 h; method in brief: as §2
[32] = tested on: HOP-62; test: Cytotoxicity against human HOP62 cells after 48 hrs by SRB assay; details: HOP-62, 48 h; for CC50: read-out: LC50 (the source's name); method in brief: as §2
[33] = Cytotoxicity against human OVCAR5 cells assessed as growth inhibition at 10 uM after 48 hrs by SRB assay; details: OVCAR-5, 48 h, read-out: GI; method in brief: as §1
[34] = tested on: MCF7; test: Cytotoxicity against human MCF7 cells after 48 hrs by SRB assay; details: MCF7, 48 h; method in brief: as §2
[35] = tested on: A498; test: Cytotoxicity against human A498 cells assessed as growth inhibition at 10 uM after 48 hrs by SRB assay; details: A498, 48 h, read-out: GI; method in brief: as §1
[36] = tested on: LOX IMVI; test: Cytotoxicity against human LOXIMVI cells after 48 hrs by SRB assay; details: for CC50: read-out: LC50 (the source's name); method in brief: as §2
[37] = tested on: NCI-H226; test: Cytotoxicity against human NCI-H226 cells assessed as growth inhibition at 10 uM after 48 hrs by SRB assay; details: NCI-H226, 48 h, read-out: GI; method in brief: as §1

## CN1C(=O)C(=Cc2cn(Cc3ccc(Cl)cc3)c3ccccc23)C(=O)N(C)C1=O
[1]
  inhibition of growth at 10 µM: -26%
[2]
  GI50: 2.06 µM
  LC50: > 100 µM
[3]
  GI50: 0.04 µM
  LC50: 0.64 µM
[4]
  GI50: 1.21 µM
  LC50: > 100 µM
[5]
  GI50: 18.3 µM
  LC50: > 100 µM
[6]
  GI50: 0.18 µM
  CC50: 50.4 µM
[7]
  GI50: 0.4 µM
  CC50: > 100 µM
[8]
  CC50: > 100 µM
[9]
  inhibition of growth at 10 µM: -71%
[10]
  GI50: 21.3 µM
  CC50: > 100 µM
[11]
  GI50: 92.1 µM
  CC50: > 100 µM
[12]
  GI50: > 100 µM
  LC50: > 100 µM
[13]
  GI50: 6.08 µM
  LC50: > 100 µM
[14]
  GI50: 2.01 µM
  CC50: > 100 µM
[15]
  GI50: 0.06 µM
  LC50: 0.7 µM
[16]
  GI50: 10.2 µM
  LC50: > 100 µM
[17]
  GI50: > 100 µM
  CC50: > 100 µM
[18]
  GI50: > 100 µM
  LC50: > 100 µM
[19]
  GI50: 12.5 µM
  CC50: > 100 µM
[20]
  GI50: 2.84 µM
[21]
  GI50: 2.78 µM
  CC50: 29.5 µM
[22]
  GI50: 3.53 µM
  LC50: > 100 µM
[23]
  GI50: 0.16 µM
  CC50: > 100 µM
[24]
  GI50: 70.3 µM
  LC50 (lethal concentration, 50%): > 100 µM
[25]
  GI50: 1.26 µM
  CC50: > 100 µM
[26]
  GI50: 2.88 µM
  CC50: > 100 µM
[27]
  GI50: 12.2 µM
  CC50: > 100 µM
[28]
  GI50: 16.3 µM
  CC50: > 100 µM
[29]
  GI50: 4.47 µM
  LC50: > 100 µM
[30]
  GI50: 12.5 µM
  LC50 (lethal concentration, 50%): > 100 µM
[31]
  GI50: 6.9 µM
  LC50: > 100 µM
[32]
  GI50: 10.7 µM
  CC50: > 100 µM
[33]
  inhibition of growth at 10 µM: -23%
[34]
  GI50: > 100 µM
  LC50: > 100 µM
[35]
  inhibition of growth at 10 µM: -94%
[36]
  GI50: 17.3 µM
  CC50: > 100 µM
[37]
  inhibition of growth at 10 µM: -82%

## COC(=O)c1ccc(Cn2cc(C=C3C(=O)N(C)C(=O)N(C)C3=O)c3cc(C(=O)OC)ccc32)cc1
[1]
  inhibition of growth at 10 µM: 113%
[9]
  inhibition of growth at 10 µM: 99%
[33]
  inhibition of growth at 10 µM: 98%
[35]
  inhibition of growth at 10 µM: 105%
[37]
  inhibition of growth at 10 µM: 88%

## Cc1ccc(Cn2cc(C=C3C(=O)N(C)C(=O)N(C)C3=O)c3ccccc32)cc1
[1]
  inhibition of growth at 10 µM: -4%
[2]
  GI50: 2.42 µM
  LC50: > 100 µM
[3]
  GI50: 0.12 µM
  LC50: 0.69 µM
[4]
  GI50: 2.02 µM
  LC50: > 100 µM
[5]
  GI50: 26.8 µM
  LC50: > 100 µM
[6]
  GI50: 0.28 µM
  CC50: > 100 µM
[7]
  GI50: 0.91 µM
  CC50: > 100 µM
[8]
  GI50: 2.23 µM
  CC50: > 100 µM
[9]
  inhibition of growth at 10 µM: -62%
[10]
  GI50: > 100 µM
  CC50: > 100 µM
[11]
  GI50: > 100 µM
  CC50: > 100 µM
[12]
  GI50: 9.17 µM
  LC50: > 100 µM
[13]
  GI50: 23.7 µM
  LC50: > 100 µM
[14]
  GI50: 2.02 µM
  CC50: > 100 µM
[15]
  GI50: 0.03 µM
  LC50: 0.62 µM
[16]
  GI50: 8.19 µM
  LC50: > 100 µM
[17]
  CC50: > 100 µM
[18]
  LC50: > 100 µM
[19]
  GI50: 13.5 µM
  CC50: > 100 µM
[20]
  GI50: 3.36 µM
[21]
  GI50: 1.89 µM
  CC50: > 100 µM
[22]
  GI50: 5 µM
  LC50: > 100 µM
[23]
  GI50: 0.07 µM
  CC50: > 100 µM
[24]
  GI50: 1.89 µM
  LC50 (lethal concentration, 50%): > 100 µM
[25]
  GI50: 1.95 µM
  CC50: > 100 µM
[26]
  GI50: 2.95 µM
  CC50: > 100 µM
[27]
  GI50: 13.6 µM
  CC50: > 100 µM
[28]
  GI50: 6.23 µM
  CC50: > 100 µM
[29]
  GI50: 5.45 µM
  LC50: > 100 µM
[30]
  GI50: 15.2 µM
  LC50 (lethal concentration, 50%): > 100 µM
[31]
  GI50: 22.1 µM
  LC50: > 100 µM
[32]
  GI50: 7.44 µM
  CC50: > 100 µM
[33]
  inhibition of growth at 10 µM: -23%
[34]
  GI50: 6.76 µM
  LC50: > 100 µM
[35]
  inhibition of growth at 10 µM: -91%
[36]
  GI50: 27.8 µM
  CC50: > 100 µM
[37]
  inhibition of growth at 10 µM: -63%

From ChEMBL document CHEMBL3102840, “Synthesis and anti-proliferative activity of aromatic substituted 5-((1-benzyl-1H-indol-3-yl)methylene)-1,3-dimethylpyrimidine-2,4,6(1H,3H,5H)-trione analogs against human tumor cell lines” (2014)
